≈ marks a conversion by molar mass, not a printed value.
What was measured:
CCRF-CEM [1] = test: 50% effective concentration of compound which is required to protect human CEM cells against HIV-2 induced giant cell formation.; format: functional, cell-based
How it was run: (§1)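 CEM cells at 250000–300000 cells/mL infected with HIV-1 (IIIB) or HIV-2 (ROD) at 100 CCID50/mL. Infected cells mixed with serial compound dilutions and incubated 4 days at 37 °C. Syncytium (giant cell) formation then scored. Values averaged over two independent experiments.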

CCRF-CEM [2] = test: Cytotoxic concentration which is required to reduce human CEM cell viability by 50%.; format: functional
How it was run: (§2)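 Human CEM or Molt-4 cells seeded at 7.5 × 10^5 cells/mL with varying compound concentrations. Incubated 3 days at 37 °C in humidified CO2. Viable cells counted with a Coulter counter. Value is the concentration reducing viable cell number by 50%.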

[3] = Selectivity index of HIV-1 and HIV-2 with respect to MT-4 cells; format: functional, MT4
How it was run: (§3)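 Selectivity index calculated as average CC50 divided by average EC50. Each average comes from two independent experiments, using HIV-1 (IIIB) and HIV-2 (ROD) in CEM or MT-4 cells.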

MT4 [4] = test: 50% effective concentration of compound which is required to protect human MT-4 cells against cytopathogenicity of HIV-2.; format: functional, cell-based
[5] = Selectivity index of HIV-1 and HIV-2 with respect to CEM cells; format: functional, CCRF-CEM; how it was run: as §3
CEM-TK(-) [6] = test: 50% effective concentration of compound which is required to protect Thymidine kinase deficient human CEM (CEM/TK-) cells against HIV-2.; format: functional, cell-based
MT4 [7] = test: 50% effective concentration of compound which is required to protect human MT-4 cells against cytopathogenicity of HIV-1.; format: functional, cell-based
MT4 [8] = test: Cytotoxic concentration which is required to reduce human MT-4 cell viability by 50%.; format: functional
CCRF-CEM [9] = test: 50% effective concentration of compound which is required to protect human CEM cells against HIV-1 induced giant cell formation.; format: functional, cell-based; how it was run: as §1
CEM-TK(-) [10] = test: Cytotoxic concentration which is required to reduce CEM/TK- cell viability by 50%.; format: functional; details: Homo sapiens
E6SM [11] = test: 50% Minimum inhibitory concentration which is required to reduce cytopathogenicity induced by (G) strain of HSV-2 virus on human E6SM cells.; format: functional
How it was run: (§4)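 Confluent cell monolayers infected with 100 CCID50 virus and left 1 h for adsorption. Residual virus then removed and compound added at serial dilutions (400, 200, 100 ... µg/mL). Value is the concentration giving 50% reduction of CPE.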

E6SM [12] = test: 50% Minimum inhibitory concentration which is required to reduce cytopathogenicity induced by (KOS) strain of HSV-1 virus on human E6SM cells.; format: functional; how it was run: as §4
E6SM [13] = test: 50% Minimum inhibitory concentration which is required to reduce cytopathogenicity induced by (F) strain of HSV-1 virus on human E6SM cells.; format: functional; how it was run: as §4
E6SM [14] = test: 50% Minimum inhibitory concentration which is required to reduce cytopathogenicity induced by (Lyons) strain of HSV-2 virus on human E6SM cells.; format: functional; how it was run: as §4
E6SM [15] = test: 50% Minimum inhibitory concentration which is required to reduce cytopathogenicity induced by TK-(B2006) strain of HSV-1 virus on human E6SM cells.; format: functional; how it was run: as §4
E6SM [16] = test: 50% Minimum inhibitory concentration which is required to reduce cytopathogenicity induced by (196) strain of HSV-2 virus on human E6SM cells.; format: functional; how it was run: as §4
[17] = Minimum cytotoxic concentration which causes microscopically detectable alteration of normal cell morphology after 2 days of incubation.; format: functional; details: 48 h
How it was run: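 Uninfected E6SM cells exposed to compound for 2 days. Minimum concentration giving a microscopically detectable change in normal cell morphology recorded.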

E6SM [18] = test: 50% Minimum inhibitory concentration which is required to reduce cytopathogenicity induced by (Mc Intyre) strain of HSV-1 virus on human E6SM cells.; format: functional; how it was run: as §4
L1210 = test: EC50 is the cytotoxic concentration of compound required to reduce L1210 (murine leukemia cells) cell viability by 50%.; format: functional, cell-based; details: Mus musculus
How it was run: (§5)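 Murine L1210 or FM3A-derived cells seeded at 5 × 10^5 cells/mL with varying compound concentrations. Incubated 2 days at 37 °C in humidified CO2. Viable cells counted with a Coulter counter. Value is the concentration reducing viable cell number by 50%.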

HEL [19] = test: 50% Minimum inhibitory concentration which is required to reduce cytopathogenicity induced by (Mc Intyre) strain of HSV-1 virus on human embryonic HEL cells.; format: functional; how it was run: as §4
HEL [20] = test: 50% Minimum inhibitory concentration which is required to reduce cytopathogenicity induced by TK-(B2006) strain of HSV-1 virus on human embryonic HEL cells.; format: functional; how it was run: as §4
HEL [21] = test: 50% Minimum inhibitory concentration which is required to reduce cytopathogenicity induced by (KOS) strain of HSV-1 virus on human embryonic HEL cells.; format: functional; how it was run: as §4
FM3A [22] = test: EC50 is the cytotoxic concentration of compound required to reduce FM3A/TK- HSV-1TK+ cell viability by 50%.; format: functional, cell-based; details: Mus musculus; how it was run: as §5
FM3A [23] = test: EC50 is the cytotoxic concentration of compound required to reduce FM3A (murine mammary carcinoma cells) cell viability by 50%.; format: functional, cell-based; details: Mus musculus; how it was run: as §5
MOLT-4 = test: EC50 is the cytotoxic concentration of compound required to reduce Molt4/C8 (human T-lymphocyte) cell viability by 50%.; format: functional, cell-based; how it was run: as §2
HEL [24] = test: 50% Minimum inhibitory concentration which is required to reduce cytopathogenicity induced by (Lyons) strain of HSV-2 virus on human embryonic HEL cells.; format: functional; how it was run: as §4
FM3A [25] = test: EC50 is the cytotoxic concentration of compound required to reduce FM3A/TK- (Thymidine kinase deficient murine mammary carcinoma cells) cell viability by 50%.; format: functional, cell-based; details: Mus musculus; how it was run: as §5
HEL [26] = test: 50% Minimum inhibitory concentration which is required to reduce cytopathogenicity induced by (G) strain of HSV-2 virus on human embryonic HEL cells.; format: functional; how it was run: as §4
E6SM [27] = test: 50% Minimum inhibitory concentration which is required to reduce cytopathogenicity induced by Vaccinia virus (VV) on human E6SM cells.; format: functional; how it was run: as §4
HEL [28] = test: 50% Minimum inhibitory concentration which is required to reduce cytopathogenicity induced by (OKA) strain of Varicella Zoster virus on human embryonic HEL cells.; format: functional

Structure (SMILES) | EC50 (CCRF-CEM [1]) [µg/mL] | CC50 (CCRF-CEM [2]) [µg/mL] | Selectivity index [3] | EC50 (MT4 [4]) [µg/mL] | Selectivity index [5] | EC50 (CEM-TK(-) [6]) [µg/mL] | EC50 (MT4 [7]) [µg/mL] | CC50 (MT4 [8]) [µg/mL] | EC50 (CCRF-CEM [9]) [µg/mL] | CC50 (CEM-TK(-) [10]) [µg/mL] | MIC (E6SM [11]) [µg/mL] | MIC (E6SM [12]) [µg/mL] | MIC (E6SM [13]) [µg/mL] | MIC (E6SM [14]) [µg/mL] | MIC (E6SM [15]) [µg/mL] | MIC (E6SM [16]) [µg/mL] | MCC [17] [µg/mL] | MIC (E6SM [18]) [µg/mL] | MIC (HEL [19]) [µg/mL] | MIC (HEL [20]) [µg/mL] | also measured
Cc1cn([C@H]2C[C@H](N=[N+]=[N-])[C@@H](CO)O2)c(=O)[nH]c1=O [ZIDOVUDINE] | 0.0009 (≈ 0.00337 µM) | > 100 | 3000 | 0.0007 (≈ 0.00262 µM) | >100000 | > 25 | 0.0005 (≈ 0.00187 µM) | 1.5 (≈ 5.61 µM) | 0.0007 (≈ 0.00262 µM) | > 200 | – | – | – | – | – | – | – | – | – | – | –
NC(=O)c1ncn([C@@H]2O[C@H](CO)[C@@H](O)[C@H]2O)n1 [RIBAVIRIN] | – | – | – | – | – | – | – | – | – | – | 50 (≈ 205 µM) | 60 (≈ 246 µM) | 80 (≈ 328 µM) | 100 (≈ 409 µM) | 150 (≈ 614 µM) | 150 (≈ 614 µM) | > 400 | 90 (≈ 369 µM) | – | – | –
Cc1cn(C2CC([N+](=O)[O-])C(CO)O2)c(=O)[nH]c1=O (centres undefined) | 100 (≈ 369 µM) | 168 (≈ 619 µM) | 79 | 2.2 (≈ 8.11 µM) | >1.7 | > 100 | 1 (≈ 3.69 µM) | 93 (≈ 343 µM) | > 100 | > 200 | > 200 | > 200 | > 200 | > 200 | > 200 | > 200 | > 200 | > 200 | 20 (≈ 73.7 µM) | > 50 | EC50 (L1210): 58 µg/mL (≈ 214 µM); MIC (HEL [21]): 5 µg/mL (≈ 18.4 µM); EC50 (FM3A [22]): > 200 µg/mL; EC50 (FM3A [23]): > 200 µg/mL; EC50 (MOLT-4): 70 µg/mL (≈ 258 µM); MIC (HEL [24]): 25 µg/mL (≈ 92.2 µM); EC50 (FM3A [25]): > 200 µg/mL; MIC (HEL [26]): 20 µg/mL (≈ 73.7 µM)
CC(=O)O/N=C1/C[C@H](n2cc(C)c(=O)[nH]c2=O)O[C@@H]1CO.CC(=O)O/N=C1\C[C@H](n2cc(C)c(=O)[nH]c2=O)O[C@@H]1CO (racemic) | 0.8 | 104 | 182 | 0.05 | 130 | > 20 | 0.05 | 7.1 | 1 | > 200 | 1 | 0.9 | 5 | 4 | > 200 | 70 | 400 | 2 | 2.7 | > 5 | EC50 (L1210): 19 µg/mL; MIC (E6SM [27]): 70 µg/mL; MIC (HEL [28]): 20 µg/mL; MIC (HEL [21]): 3.8 µg/mL; EC50 (FM3A [22]): > 200 µg/mL; EC50 (FM3A [23]): > 200 µg/mL; EC50 (MOLT-4): 14 µg/mL; MIC (HEL [24]): 2 µg/mL; EC50 (FM3A [25]): > 200 µg/mL; MIC (HEL [26]): 2.8 µg/mL
O=c1[nH]c(=O)n([C@H]2C[C@H](O)[C@@H](CO)O2)cc1/C=C/Br [BRIVUDINE] | – | – | – | – | – | – | – | – | – | – | 90 (≈ 270 µM) | 0.007 (≈ 0.021 µM) | 0.02 (≈ 0.06 µM) | > 400 | 10 (≈ 30 µM) | > 400 | > 300 | 90 (≈ 270 µM) | 0.003 (≈ 0.00901 µM) | 50 (≈ 150 µM) | MIC (HEL [21]): 0.005 µg/mL (≈ 0.015 µM); MIC (HEL [24]): 5 µg/mL (≈ 15 µM); MIC (HEL [26]): 30 µg/mL (≈ 90.1 µM)

— ChEMBL document CHEMBL1130413, “Novel 3'-C/N-substituted 2',3'-beta-D-dideoxynucleosides as potential chemotherapeutic agents. 1. Thymidine derivatives: synthesis, structure, and broad spectrum antiviral properties” (J Med Chem, 1997)
